According to ChEMBL document CHEMBL1687781, “Comparative biochemical and computational study of the role of naturally occurring mutations at Ambler positions 104 and 170 in GES β-lactamases” (Antimicrob Agents Chemother, 2010):
In brackets after ≈: the same amount, converted by molar mass.

Tested on: Escherichia coli
Experiment: Antimicrobial activity against Escherichia coli DH5[alpha] transformed with pAC-ges1 plasmid encoding Beta-lactamase GES-1 E104, G170 mutant by Etest method
Type: functional

SMILES	MIC [µg/mL]
C[C@@H](O)[C@H]1C(=O)N2C(C(=O)O)=C(S[C@@H]3CN[C@H](C(=O)N(C)C)C3)[C@H](C)[C@H]12 [MEROPENEM]	0.016 (≈ 0.0417 µM)
CC1(C)S[C@@H]2[C@H](NC(=O)[C@H](N)c3ccccc3)C(=O)N2[C@H]1C(=O)O [AMPICILLIN]	> 256
CC1(C)S[C@@H]2[C@H](NC(=O)[C@H](C(=O)O)c3ccsc3)C(=O)N2[C@H]1C(=O)O [TICARCILLIN]	> 256

Tested on: Escherichia coli
Experiment: Antimicrobial activity against Escherichia coli DH5[alpha] transformed with pAC-ges1 plasmid encoding Beta-lactamase GES-7 K104, G170 mutant by Etest method
Type: functional

SMILES	MIC [µg/mL]
C[C@@H](O)[C@H]1C(=O)N2C(C(=O)O)=C(S[C@@H]3CN[C@H](C(=O)N(C)C)C3)[C@H](C)[C@H]12 [MEROPENEM]	0.016 (≈ 0.0417 µM)
CC1(C)S[C@@H]2[C@H](NC(=O)[C@H](N)c3ccccc3)C(=O)N2[C@H]1C(=O)O [AMPICILLIN]	> 256
CC1(C)S[C@@H]2[C@H](NC(=O)[C@H](C(=O)O)c3ccsc3)C(=O)N2[C@H]1C(=O)O [TICARCILLIN]	> 256

Tested on: Escherichia coli
Experiment: Antimicrobial activity against Escherichia coli DH5[alpha] transformed with pAC-ges1 plasmid encoding Beta-lactamase GES-2 E104, N170 mutant by Etest method
Type: functional

SMILES	MIC [µg/mL]
C[C@@H](O)[C@H]1C(=O)N2C(C(=O)O)=C(S[C@@H]3CN[C@H](C(=O)N(C)C)C3)[C@H](C)[C@H]12 [MEROPENEM]	0.032 (≈ 0.0834 µM)
CC1(C)S[C@@H]2[C@H](NC(=O)[C@H](N)c3ccccc3)C(=O)N2[C@H]1C(=O)O [AMPICILLIN]	> 256
CC1(C)S[C@@H]2[C@H](NC(=O)[C@H](C(=O)O)c3ccsc3)C(=O)N2[C@H]1C(=O)O [TICARCILLIN]	> 256

Tested on: Escherichia coli
Experiment: Antimicrobial activity against Escherichia coli DH5[alpha] transformed with pAC-ges1 plasmid encoding Beta-lactamase GES-6 K104, S170 mutant by Etest method
Type: functional

SMILES	MIC [µg/mL]
C[C@@H](O)[C@H]1C(=O)N2C(C(=O)O)=C(S[C@@H]3CN[C@H](C(=O)N(C)C)C3)[C@H](C)[C@H]12 [MEROPENEM]	0.047 (≈ 0.123 µM)
CC1(C)S[C@@H]2[C@H](NC(=O)[C@H](N)c3ccccc3)C(=O)N2[C@H]1C(=O)O [AMPICILLIN]	> 256
CC1(C)S[C@@H]2[C@H](NC(=O)[C@H](C(=O)O)c3ccsc3)C(=O)N2[C@H]1C(=O)O [TICARCILLIN]	> 256

Tested on: Escherichia coli
Experiment: Antimicrobial activity against Escherichia coli DH5[alpha] transformed with pAC-ges1 plasmid encoding Beta-lactamase GES-13 K104, N170 mutant by Etest method
Type: functional

SMILES	MIC [µg/mL]
C[C@@H](O)[C@H]1C(=O)N2C(C(=O)O)=C(S[C@@H]3CN[C@H](C(=O)N(C)C)C3)[C@H](C)[C@H]12 [MEROPENEM]	0.023 (≈ 0.06 µM)
CC1(C)S[C@@H]2[C@H](NC(=O)[C@H](N)c3ccccc3)C(=O)N2[C@H]1C(=O)O [AMPICILLIN]	> 256
CC1(C)S[C@@H]2[C@H](NC(=O)[C@H](C(=O)O)c3ccsc3)C(=O)N2[C@H]1C(=O)O [TICARCILLIN]	> 256

Tested on: Escherichia coli
Experiment: Antimicrobial activity against Escherichia coli DH5[alpha] by Etest method
Type: functional

SMILES	MIC [µg/mL]
C[C@@H](O)[C@H]1C(=O)N2C(C(=O)O)=C(S[C@@H]3CN[C@H](C(=O)N(C)C)C3)[C@H](C)[C@H]12 [MEROPENEM]	0.008 (≈ 0.0209 µM)
CC1(C)S[C@@H]2[C@H](NC(=O)[C@H](C(=O)O)c3ccsc3)C(=O)N2[C@H]1C(=O)O [TICARCILLIN]	4 (≈ 10.4 µM)

Tested on: Escherichia coli
Experiment: Antimicrobial activity against Escherichia coli DH5[alpha] transformed with pAC-ges1 plasmid encoding Beta-lactamase GES-5 E104, S170 mutant by Etest method
Type: functional

SMILES	MIC [µg/mL]
C[C@@H](O)[C@H]1C(=O)N2C(C(=O)O)=C(S[C@@H]3CN[C@H](C(=O)N(C)C)C3)[C@H](C)[C@H]12 [MEROPENEM]	0.094 (≈ 0.245 µM)
CC1(C)S[C@@H]2[C@H](NC(=O)[C@H](N)c3ccccc3)C(=O)N2[C@H]1C(=O)O [AMPICILLIN]	> 256
CC1(C)S[C@@H]2[C@H](NC(=O)[C@H](C(=O)O)c3ccsc3)C(=O)N2[C@H]1C(=O)O [TICARCILLIN]	> 256

Tested on: Escherichia coli
Experiment: Antimicrobial activity against Escherichia coli DH5[alpha] transformed with pAC-ges1 plasmid encoding Beta-lactamase GES-1 E104, G170 mutant in presence of clavulanic acid at compound/inhibitor ratio of 2:1 by Etest method
Type: functional
Procedure, shortened: (§1)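 E. coli DH5α host, either untransformed or carrying pACYC184-based clones of the GES variant genes. MICs of penicillin–clavulanate combinations were read by Etest following the manufacturer's recommendations, with penicillin and inhibitor at a 2:1 ratio.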

SMILES	MIC [µg/mL]
CC1(C)S[C@@H]2[C@H](NC(=O)[C@H](N)c3ccc(O)cc3)C(=O)N2[C@H]1C(=O)O [AMOXICILLIN]	8

Tested on: Escherichia coli
Experiment: Antimicrobial activity against Escherichia coli DH5[alpha] transformed with pAC-ges1 plasmid encoding Beta-lactamase GES-7 K104, G170 mutant in presence of clavulanic acid at compound/inhibitor ratio of 2:1 by Etest method
Type: functional
Procedure, shortened: as §1

SMILES	MIC [µg/mL]
CC1(C)S[C@@H]2[C@H](NC(=O)[C@H](N)c3ccc(O)cc3)C(=O)N2[C@H]1C(=O)O [AMOXICILLIN]	32

Tested on: Escherichia coli
Experiment: Antimicrobial activity against Escherichia coli DH5[alpha] transformed with pAC-ges1 plasmid encoding Beta-lactamase GES-2 E104, N170 mutant in presence of clavulanic acid at compound/inhibitor ratio of 2:1 by Etest method
Type: functional
Procedure, shortened: as §1

SMILES	MIC [µg/mL]
CC1(C)S[C@@H]2[C@H](NC(=O)[C@H](N)c3ccc(O)cc3)C(=O)N2[C@H]1C(=O)O [AMOXICILLIN]	3

Tested on: Escherichia coli
Experiment: Antimicrobial activity against Escherichia coli DH5[alpha] transformed with pAC-ges1 plasmid encoding Beta-lactamase GES-5 E104, S170 mutant in presence of clavulanic acid at compound/inhibitor ratio of 2:1
Type: functional
Procedure, shortened: as §1

SMILES	MIC [µg/mL]
CC1(C)S[C@@H]2[C@H](NC(=O)[C@H](N)c3ccc(O)cc3)C(=O)N2[C@H]1C(=O)O [AMOXICILLIN]	16

Tested on: Escherichia coli
Experiment: Antimicrobial activity against Escherichia coli DH5[alpha] transformed with pAC-ges1 plasmid encoding Beta-lactamase GES-6 K104, S170 mutant in presence of clavulanic acid at compound/inhibitor ratio of 2:1 by Etest method
Type: functional
Procedure, shortened: as §1

SMILES	MIC [µg/mL]
CC1(C)S[C@@H]2[C@H](NC(=O)[C@H](N)c3ccc(O)cc3)C(=O)N2[C@H]1C(=O)O [AMOXICILLIN]	32

Tested on: Escherichia coli
Experiment: Antimicrobial activity against Escherichia coli DH5[alpha] transformed with pAC-ges1 plasmid encoding Beta-lactamase GES-13 K104, N170 mutant in presence of clavulanic acid at compound/inhibitor ratio of 2:1 by Etest method
Type: functional
Procedure, shortened: as §1

SMILES	MIC [µg/mL]
CC1(C)S[C@@H]2[C@H](NC(=O)[C@H](N)c3ccc(O)cc3)C(=O)N2[C@H]1C(=O)O [AMOXICILLIN]	3

Tested on: Escherichia coli
Experiment: Antimicrobial activity against Escherichia coli DH5[alpha] in presence of clavulanic acid at compound/inhibitor ratio of 2:1 by Etest method
Type: functional
Procedure, shortened: as §1

SMILES	MIC [µg/mL]
CC1(C)S[C@@H]2[C@H](NC(=O)[C@H](N)c3ccc(O)cc3)C(=O)N2[C@H]1C(=O)O [AMOXICILLIN]	2

Tested on: Escherichia coli
Experiment: Antimicrobial activity against Escherichia coli DH5[alpha] transformed with pAC-ges1 plasmid encoding Beta-lactamase GES-1 E104, G170 mutant in presence of at 2 ug/ml clavulanic acid by Etest method
Type: functional

SMILES	MIC [µg/mL]
CC1(C)S[C@@H]2[C@H](NC(=O)[C@H](C(=O)O)c3ccsc3)C(=O)N2[C@H]1C(=O)O [TICARCILLIN]	6

Tested on: Escherichia coli
Experiment: Antimicrobial activity against Escherichia coli DH5[alpha] transformed with pAC-ges1 plasmid encoding Beta-lactamase GES-7 K104, G170 mutant in presence of at 2 ug/ml clavulanic acid by Etest method
Type: functional

SMILES	MIC [µg/mL]
CC1(C)S[C@@H]2[C@H](NC(=O)[C@H](C(=O)O)c3ccsc3)C(=O)N2[C@H]1C(=O)O [TICARCILLIN]	> 256

Tested on: Escherichia coli
Experiment: Antimicrobial activity against Escherichia coli DH5[alpha] transformed with pAC-ges1 plasmid encoding Beta-lactamase GES-2 E104, N170 mutant in presence of at 2 ug/ml clavulanic acid by Etest method
Type: functional
Procedure, shortened: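 MIC read by Etest per the manufacturer's instructions. Host was E. coli DH5α carrying the bla_GES gene cloned into the chloramphenicol- and tetracycline-resistant vector pACYC184, with the high-copy plasmid pBC-ges1 as the gene source. The inhibitor was held at a fixed 2 μg/ml.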

SMILES	MIC [µg/mL]
CC1(C)S[C@@H]2[C@H](NC(=O)[C@H](C(=O)O)c3ccsc3)C(=O)N2[C@H]1C(=O)O [TICARCILLIN]	1.5

Tested on: Escherichia coli
Experiment: Antimicrobial activity against Escherichia coli DH5[alpha] transformed with pAC-ges1 plasmid encoding Beta-lactamase GES-5 E104, S170 mutant in presence of at 2 ug/ml clavulanic acid by Etest method
Type: functional

SMILES	MIC [µg/mL]
CC1(C)S[C@@H]2[C@H](NC(=O)[C@H](C(=O)O)c3ccsc3)C(=O)N2[C@H]1C(=O)O [TICARCILLIN]	16

Tested on: Escherichia coli
Experiment: Antimicrobial activity against Escherichia coli DH5[alpha] transformed with pAC-ges1 plasmid encoding Beta-lactamase GES-6 K104, S170 mutant in presence of at 2 ug/ml clavulanic acid by Etest method
Type: functional

SMILES	MIC [µg/mL]
CC1(C)S[C@@H]2[C@H](NC(=O)[C@H](C(=O)O)c3ccsc3)C(=O)N2[C@H]1C(=O)O [TICARCILLIN]	> 256

Tested on: Escherichia coli
Experiment: Antimicrobial activity against Escherichia coli DH5[alpha] transformed with pAC-ges1 plasmid encoding Beta-lactamase GES-13 K104, N170 mutant in presence of at 2 ug/ml clavulanic acid by Etest method
Type: functional

SMILES	MIC [µg/mL]
CC1(C)S[C@@H]2[C@H](NC(=O)[C@H](C(=O)O)c3ccsc3)C(=O)N2[C@H]1C(=O)O [TICARCILLIN]	8

Tested on: Escherichia coli
Experiment: Antimicrobial activity against Escherichia coli DH5[alpha] in presence of at 2 ug/ml clavulanic acid by Etest method
Type: functional

SMILES	MIC [µg/mL]
CC1(C)S[C@@H]2[C@H](NC(=O)[C@H](C(=O)O)c3ccsc3)C(=O)N2[C@H]1C(=O)O [TICARCILLIN]	4
